Reference: ChEMBL document CHEMBL4251593, “Nontoxic combretafuranone analogues with high in vitro antibacterial activity” (Eur J Med Chem, 2018)
In brackets after ≈: the same amount, converted by molar mass. Activity calls are given as the source filed them. No cut-off for these calls is given here.

Legend:
[1] = tested on: Staphylococcus aureus; experiment: Antibacterial activity against methicillin-resistant Staphylococcus aureus HK5996/08 clinical isolate after 48 hrs by microdilution assay; type: functional; conditions: HK5996/08, 48 h
[2] = tested on: K562; experiment: Induction of apoptosis in human K562 cells assessed as caspase 3/7 activity after 24 hrs by caspase-glo luminescent assay; type: cell-based; conditions: K562, 24 h
Summary of the method: (§1)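 Cells were seeded at 500 per well in their growth media and exposed to 12 concentrations from 40 µM to 1 nM, delivered from DMSO, in triplicate. After 24 h, caspase-3/7 activity was read by Caspase-Glo luminescence. Data were normalized and ED50 was fitted by variable-slope nonlinear regression.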

[3] = tested on: Aspergillus fumigatus; experiment: Antifungal activity against Aspergillus fumigatus 231 up to 1 mM after 24 to 48 hrs by microdilution assay; type: functional, organism-based
Summary of the method: (§2)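 Fungal microdilution following modified CLSI M27-A3/M38-A2, in RPMI 1640 with L-glutamine and 0.165 M MOPS at pH 7.0, with DMSO no more than 2% final. Compounds were 2-fold serially diluted from 2000 to 0.488 µmol/l. The inoculum was 5×10^3 cfu/ml. Incubation was at 35 °C, read visually at 24/48 h (T. mentagrophytes at 72/120 h). MIC was IC80 for yeasts and IC50 for filamentous fungi, determined twice in duplicate.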

[4] = tested on: Staphylococcus epidermidis; experiment: Antibacterial activity against Staphylococcus epidermidis HK6966/08 clinical isolate after 24 hrs by microdilution assay; type: functional; conditions: HK6966/08, 24 h
[5] = tested on: Trichophyton mentagrophytes; experiment: Antifungal activity against Trichophyton mentagrophytes 445 up to 1 mM after 72 to 120 hrs by microdilution assay; type: functional, organism-based; summary of the method: as §2
[6] = tested on: MCF7; experiment: Cytotoxicity against human MCF7 cells assessed as reduction in cell viability after 48 hrs by ATPlite-based luminescent assay; conditions: MCF7, 48 h
[7] = tested on: Lichtheimia corymbifera; experiment: Antifungal activity against Absidia corymbifera 272 up to 1 mM after 24 to 48 hrs by microdilution assay; type: functional, organism-based; summary of the method: as §2
[8] = tested on: Candida parapsilosis; experiment: Antifungal activity against Candida parapsilosis ATCC 22019 up to 1 mM after 24 to 48 hrs by microdilution assay; type: functional, organism-based; summary of the method: as §2
[9] = tested on: TERT-RPE1; experiment: Cytotoxicity against human RPE1 cells assessed as reduction in cell viability after 48 hrs by ATPlite-based luminescent assay; conditions: RPE-1, 48 h
Summary of the method: (§3)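 Cells were grown […] with 10% FBS, glutamax, NEAA and pen/strep at 37 °C, 5% CO2. Media were DMEM for RPE-1, HepG2 and BJ (BJ plus 10 ng/ml bFGF), F-12K for PC3, and IMDM for K562/HL-60. Cells were seeded at 500 per well and dosed from DMSO at 12 concentrations, 40 µM to 1 nM, in triplicate. After 48 h, intracellular ATP was read by luminescence. ED50 was obtained by variable-slope nonlinear regression.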

[10] = tested on: Nakaseomyces glabratus; experiment: Antifungal activity against Candida glabrata 20/I clinical isolate up to 1 mM after 24 to 48 hrs by microdilution assay; type: functional, organism-based; summary of the method: as §2
[11] = tested on: Clavispora lusitaniae; experiment: Antifungal activity against Candida lusitaniae 2446/I clinical isolate up to 1 mM after 24 to 48 hrs by microdilution assay; type: functional, organism-based; summary of the method: as §2
[12] = tested on: BJ; experiment: Cytotoxicity against human BJ cells assessed as reduction in cell viability after 48 hrs by ATPlite-based luminescent assay; summary of the method: as §3
[13] = tested on: HL-60; experiment: Cytotoxicity against human HL60 cells assessed as reduction in cell viability after 48 hrs by ATPlite-based luminescent assay; conditions: HL-60, 48 h; summary of the method: as §3
[14] = tested on: Staphylococcus aureus; experiment: Antibacterial activity against Staphylococcus aureus ATCC 6538 after 48 hrs by microdilution assay; type: functional; conditions: ATCC 6538, 48 h
[15] = tested on: Trichosporon asahii; experiment: Antifungal activity against Trichosporon asahii 1188 clinical isolate up to 1 mM after 24 to 48 hrs by microdilution assay; type: functional, organism-based; summary of the method: as §2
[16] = tested on: Candida tropicalis; experiment: Antifungal activity against Candida tropicalis 156 clinical isolate up to 1 mM after 24 to 48 hrs by microdilution assay; type: functional, organism-based; summary of the method: as §2
[17] = tested on: Klebsiella pneumoniae; experiment: Antibacterial activity against Klebsiella pneumoniae HK11750/08 clinical isolate after 24 hrs by microdilution assay; type: functional; conditions: HK11750/08, 24 h
[18] = tested on: Pseudomonas aeruginosa; experiment: Antibacterial activity against Pseudomonas aeruginosa ATCC 9027 after 24 hrs by microdilution assay; type: functional; conditions: ATCC 9027, 24 h
Summary of the method: (§4)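 Broth microdilution in Mueller-Hinton medium buffered to pH 7.4 (±0.2), with DMSO as diluent at no more than 2% final. Compounds were tested as 2-fold serial dilutions from 2000 to 0.488 µmol/l. The inoculum was 0.5 McFarland (1.5×10^8 cfu/ml). Plates were held at 37 °C and read visually at 24 and 48 h. MIC was taken as 95% growth inhibition versus control, determined twice in duplicate.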

[19] = tested on: HepG2; experiment: Induction of apoptosis in human HepG2 cells assessed as caspase 3/7 activity after 24 hrs by caspase-glo luminescent assay; type: cell-based; conditions: HepG2, 24 h; summary of the method: as §1
[20] = tested on: Pichia kudriavzevii; experiment: Antifungal activity against Candida krusei ATCC 6258 up to 1 mM after 24 to 48 hrs by microdilution assay; type: functional, organism-based; summary of the method: as §2
[21] = tested on: Pichia kudriavzevii; experiment: Antifungal activity against Candida krusei E28 clinical isolate up to 1 mM after 24 to 48 hrs by microdilution assay; type: functional, organism-based; summary of the method: as §2
[22] = tested on: Klebsiella pneumoniae; experiment: Antibacterial activity against Klebsiella pneumoniae HK14368/08 clinical isolate after 24 hrs by microdilution assay; type: functional; conditions: HK14368/08, 24 h
[23] = tested on: HL-60; experiment: Induction of apoptosis in human HL60 cells assessed as caspase 3/7 activity after 24 hrs by caspase-glo luminescent assay; type: cell-based; conditions: HL-60, 24 h; summary of the method: as §1
[24] = tested on: Staphylococcus epidermidis; experiment: Antibacterial activity against Staphylococcus epidermidis HK6966/08 clinical isolate after 48 hrs by microdilution assay; type: functional; conditions: HK6966/08, 48 h
[25] = tested on: Klebsiella pneumoniae; experiment: Antibacterial activity against Klebsiella pneumoniae HK14368/08 clinical isolate after 48 hrs by microdilution assay; type: functional; conditions: HK14368/08, 48 h
[26] = tested on: K562; experiment: Cytotoxicity against human K562 cells assessed as reduction in cell viability after 48 hrs by ATPlite-based luminescent assay; conditions: K562, 48 h; summary of the method: as §3
[27] = tested on: Escherichia coli; experiment: Antibacterial activity against Escherichia coli ATCC 8739 after 24 hrs by microdilution assay; type: functional; conditions: ATCC 8739, 24 h; summary of the method: as §4
[28] = tested on: Enterococcus sp.; experiment: Antibacterial activity against Enterococcus sp. HK14365/08 clinical isolate after 48 hrs by microdilution assay; type: functional; conditions: HK14365/08, 48 h
[29] = tested on: Klebsiella pneumoniae; experiment: Antibacterial activity against Klebsiella pneumoniae HK11750/08 clinical isolate after 48 hrs by microdilution assay; type: functional; conditions: HK11750/08, 48 h
[30] = tested on: TERT-RPE1; experiment: Induction of apoptosis in human RPE1 cells assessed as caspase 3/7 activity after 24 hrs by caspase-glo luminescent assay; type: cell-based; conditions: RPE-1, 24 h; summary of the method: as §1
[31] = tested on: Staphylococcus aureus; experiment: Antibacterial activity against methicillin-resistant Staphylococcus aureus HK5996/08 clinical isolate after 24 hrs by microdilution assay; type: functional; conditions: HK5996/08, 24 h
[32] = tested on: Candida albicans; experiment: Antifungal activity against Candida albicans ATCC 44859 up to 1 mM after 24 to 48 hrs by microdilution assay; type: functional, organism-based; summary of the method: as §2
[33] = tested on: HepG2; experiment: Cytotoxicity against human HepG2 cells assessed as reduction in cell viability after 48 hrs by ATPlite-based luminescent assay; conditions: HepG2, 48 h; summary of the method: as §3
[34] = tested on: Escherichia coli; experiment: Antibacterial activity against Escherichia coli ATCC 8739 after 48 hrs by microdilution assay; type: functional; conditions: ATCC 8739, 48 h; summary of the method: as §4
[35] = tested on: Enterococcus sp.; experiment: Antibacterial activity against Enterococcus sp. HK14365/08 clinical isolate after 24 hrs by microdilution assay; type: functional; conditions: HK14365/08, 24 h
[36] = tested on: Pseudomonas aeruginosa; experiment: Antibacterial activity against Pseudomonas aeruginosa ATCC 9027 after 48 hrs by microdilution assay; type: functional; conditions: ATCC 9027, 48 h; summary of the method: as §4
[37] = tested on: PC-3; experiment: Cytotoxicity against human PC3 cells assessed as reduction in cell viability after 48 hrs by ATPlite-based luminescent assay; conditions: PC-3, 48 h; summary of the method: as §3
[38] = tested on: Staphylococcus aureus; experiment: Antibacterial activity against Staphylococcus aureus ATCC 6538 after 24 hrs by microdilution assay; type: functional; conditions: ATCC 6538, 24 h
[39] = tested on: Candida albicans; experiment: Antifungal activity against Candida albicans ATCC 90028 up to 1 mM after 24 to 48 hrs by microdilution assay; type: functional, organism-based; summary of the method: as §2
[40] = tested on: PC-3; experiment: Induction of apoptosis in human PC3 cells assessed as caspase 3/7 activity after 24 hrs by caspase-glo luminescent assay; type: cell-based; conditions: PC-3, 24 h; summary of the method: as §1

| SMILES | MIC95 [1] [µM] | IC50 [2] [µM] | Activity [3] | MIC95 [4] [µM] | Activity [5] | IC50 [6] [µM] | Activity [7] | Activity [8] | IC50 [9] [µM] | Activity [10] | Activity [11] | IC50 [12] [µM] | IC50 [13] [µM] | MIC95 [14] [µM] | Activity [15] | Activity [16] | MIC95 [17] [µM] | MIC95 [18] [µM] | IC50 [19] [µM] | Activity [20] | other results |
| --- | --- | --- | --- | --- | --- | --- | --- | --- | --- | --- | --- | --- | --- | --- | --- | --- | --- | --- | --- | --- | --- |
| O=C1OC(CO)(CO)C(c2ccc(Br)cc2)=C1c1cccc(Cl)c1Cl | > 500 | > 40 | inactive | 62.5 (≈ 27.8 µg/mL) | inactive | > 40 | inactive | inactive | > 40 | inactive | inactive | > 40 | > 40 | 31.2 (≈ 13.9 µg/mL) | inactive | inactive | > 500 | > 500 | > 40 | inactive | Activity [21]: inactive; MIC95 [22]: > 500 µM; IC50 [23]: > 40 µM; MIC95 [24]: 250 µM (≈ 111 µg/mL); MIC95 [25]: > 500 µM; IC50 [26]: > 40 µM; MIC95 [27]: > 500 µM; MIC95 [28]: > 500 µM; MIC95 [29]: > 500 µM; IC50 [30]: > 40 µM; MIC95 [31]: > 500 µM; Activity [32]: inactive; IC50 [33]: > 40 µM; MIC95 [34]: > 500 µM; MIC95 [35]: > 500 µM; MIC95 [36]: > 500 µM; IC50 [37]: > 40 µM; MIC95 [38]: 15.6 µM (≈ 6.94 µg/mL); Activity [39]: inactive; IC50 [40]: > 40 µM |
| Cc1ccc(C2=C(c3ccc(Br)cc3)C(=O)OC2CO)cc1 (stereo not given) | 62.5 (≈ 22.5 µg/mL) | 46.7 | inactive | 62.5 (≈ 22.5 µg/mL) | inactive | > 40 | inactive | inactive | > 40 | inactive | inactive | > 40 | 21.3 | 15.6 (≈ 5.61 µg/mL) | inactive | inactive | > 500 | > 500 | > 40 | inactive | Activity [21]: inactive; MIC95 [22]: > 500 µM; IC50 [23]: > 40 µM; MIC95 [24]: 62.5 µM (≈ 22.5 µg/mL); MIC95 [25]: > 500 µM; IC50 [26]: 31.4 µM; MIC95 [27]: > 500 µM; MIC95 [28]: > 500 µM; MIC95 [29]: > 500 µM; IC50 [30]: > 40 µM; MIC95 [31]: 62.5 µM (≈ 22.5 µg/mL); Activity [32]: inactive; IC50 [33]: > 40 µM; MIC95 [34]: > 500 µM; MIC95 [35]: 500 µM (≈ 180 µg/mL); MIC95 [36]: > 500 µM; IC50 [37]: > 40 µM; MIC95 [38]: 15.6 µM (≈ 5.61 µg/mL); Activity [39]: inactive; IC50 [40]: > 40 µM |
